This passage reports Biodistribution results from ChEMBL document CHEMBL1125639, “Synthesis and resolution of (+-)-7-chloro-8-hydroxy-1-(3'-iodophenyl)-3-methyl-2,3,4,5-tetrahydro- 1H-3- benzazepine (TISCH): a high affinity and selective iodinated ligand for CNS D1 dopamine receptor” (J Med Chem, 1991).

The test system of series [1] is Rattus norvegicus. Nature of the series: Biodistribution of compound in rats lung after an intravenous injection was measured at 2 min. Type of series: ADME, organism-based. The settings on record: in vivo. A digest of the protocol: (§1)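 Male Sprague-Dawley rats (225-300 g), free access to food and water. Under ether anesthesia, given 0.2 mL saline containing 125I-labelled ligand (2-5 μCi, ~2200 Ci/mmol) into the femoral vein. Killed by cardiac excision at set times. Organs removed, weighed and gamma-counted. % dose/organ is taken against diluted injectate aliquots, with blood and muscle assumed to be 7% and 40% of body weight. Mean of 3 rats ± std dev.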

Series [2] concerns Rattus norvegicus. The experiment in a line: Biodistribution of compound in rats kidney after an intravenous injection was measured at 15 min. The conditions noted are these: in vivo, 0.25 h. It is filed as ADME, organism-based. Summed up: as §1
Series [3] has as its system Rattus norvegicus. The experiment in a line: Biodistribution of compound in rats blood after an intravenous injection was measured at 2 min. Type of series: ADME, organism-based. The settings on record: in vivo. Summed up: as §1
The subject of series [4] is Rattus norvegicus. The experiment in a line: Biodistribution of compound in rats skin after an intravenous injection was measured at 1 hr. Type of series: ADME, organism-based, Zone of skin. The conditions noted are these: in vivo. Summed up: as §1
Series [5] relates to Rattus norvegicus. The experiment in a line: Biodistribution of compound in rats blood after an intravenous injection was measured at 15 min. It is filed as ADME, organism-based. The conditions noted are these: in vivo, 0.25 h. A digest of the protocol: as §1
Series [6] relates to Rattus norvegicus. Nature of the series: Biodistribution of compound in rats spleen after an intravenous injection was measured at 1 hr. The conditions noted are these: in vivo. Type of series: ADME, organism-based. A digest of the protocol:
as §1

The test system of series [7] is Rattus norvegicus. The experiment in a line: Biodistribution of compound in rats liver after an intravenous injection was measured at 2 min. It is filed as ADME, organism-based. The settings on record: in vivo. Summed up:
as §1

Series [8] concerns Rattus norvegicus. The experiment in a line: Biodistribution of compound in rats heart after an intravenous injection was measured at 1 hr. The settings on record: in vivo. It is filed as ADME, organism-based. Summed up: as §1
Series [9] relates to Rattus norvegicus. The experiment in a line: Biodistribution of compound in rats liver after an intravenous injection was measured at 1 hr. Type of series: ADME, organism-based. The settings on record: in vivo. Summed up: as §1
Series [10] concerns Rattus norvegicus. Nature of the series: Biodistribution of compound in rats skin after an intravenous injection was measured at 2 min. Type of series: ADME, organism-based, Zone of skin. The conditions noted are these: in vivo. A digest of the protocol: as §1
For series [11], the system named is Rattus norvegicus. The experiment in a line: Biodistribution of compound in rats thyroid after an intravenous injection was measured at 1 hr. It is filed as ADME, organism-based, Thyroid gland. The settings on record: in vivo. A digest of the protocol: as §1
Series [12] concerns Rattus norvegicus. The experiment in a line: Regional brain distribution of compound in rats striatum after an intravenous injection was measured at 1 hr. Type of series: ADME, organism-based. The settings on record: in vivo. Summed up:
(§2)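 After femoral-vein injection of [125I]-labeled ligand (2-5 μCi, ~2200 Ci/mmol, 0.2 mL saline, ether anesthesia) into male Sprague-Dawley rats (225-300 g), brains were dissected into cortex, striatum and cerebellum, weighed and gamma-counted. % dose/gram calculated against diluted initial dose; regional ratio = % dose/gram of region divided by that of cerebellum.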

In series [13] the test system is Rattus norvegicus. Nature of the series: Biodistribution of compound in rats brain after an intravenous injection was measured at 2 min. It is filed as ADME, organism-based. The conditions noted are these: in vivo. A digest of the protocol:
(§3)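 Rats (male Sprague-Dawley, 225-300 g) given the 125I ligand (2-5 μCi, ~2200 Ci/mmol) in 0.2 mL saline via the femoral vein under ether anesthesia, then killed at set times. Whole brain removed, weighed and gamma-counted. % dose/organ is taken against diluted injectate aliquots. Mean of 3 rats ± std dev.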

Series [14] concerns Rattus norvegicus. The experiment in a line: Biodistribution of compound in rats liver after an intravenous injection was measured at 15 min. Type of series: ADME, organism-based. The conditions noted are these: in vivo, 0.25 h. Summed up:
as §1

For series [15], the system named is Rattus norvegicus. Nature of the series: Biodistribution of compound in rats brain after an intravenous injection was measured at 1 hr. Type of series: ADME, organism-based. The settings on record: in vivo. Summed up: as §3
In series [16] the test system is Rattus norvegicus. The experiment in a line: Regional brain distribution of compound in rats striatum after an intravenous injection was measured at 2 min. It is filed as ADME, organism-based. The conditions noted are these: in vivo. A digest of the protocol:
as §2

Series [17] has as its system Rattus norvegicus. The experiment in a line: Regional brain distribution of compound in rats cerebellum after an intravenous injection was measured at 15 min. Type of series: ADME, organism-based. The conditions noted are these: in vivo, 0.25 h. A digest of the protocol:
as §2

The subject of series [18] is Rattus norvegicus. The experiment in a line: Regional brain distribution of compound in rats cerebellum after an intravenous injection was measured at 1 hr. It is filed as ADME, organism-based. The conditions noted are these: in vivo. A digest of the protocol: as §2
The subject of series [19] is Rattus norvegicus. The experiment in a line: Biodistribution of compound in rats blood after an intravenous injection was measured at 1 hr. It is filed as ADME, organism-based. The settings on record: in vivo. Summed up: as §1
Series [20] has as its system Rattus norvegicus. Nature of the series: Biodistribution ratio measured as the ratio of compound present in brain to that of blood at 15 min after intravenous injection. It is filed as ADME, organism-based. The conditions noted are these: 0.25 h. A digest of the protocol:
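Male Sprague-Dawley rats (225-300 g) given 0.2 mL saline containing [125I]-labeled ligand (2-5 μCi, ~2200 Ci/mmol) via femoral vein under ether anesthesia; sacrificed at set times by cardiac excision. Brain and blood weighed and gamma-counted against diluted injectate; ratio taken from % dose/gram values, 3 rats per time point.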

Series [21] relates to Rattus norvegicus. Nature of the series: Regional brain distribution of compound in rats cerebellum after an intravenous injection was measured at 2 min. Type of series: ADME, organism-based. The conditions noted are these: in vivo. Summed up: as §2

Where “and” joins values, the source holds several entries; their conditions need not be identical. Equal entries are not always repeated.

On to `CN1CCc2cc(Cl)c(O)cc2[C@H](c2cccc(I)c2)C1`, for which the Biodistribution with Rattus norvegicus [1] was 9.02; in the series with Rattus norvegicus [2], 4.36; in the series with Rattus norvegicus [3], 2.94; in the series with Rattus norvegicus [4] it was 7.8; in the series with Rattus norvegicus [5] it was 1.588 and 0.975; in the series on Rattus norvegicus [6], 0.025. Besides, the Biodistribution in the series on Rattus norvegicus [7] came out at 16.13; in the series with Rattus norvegicus [8], 0.144; in the series with Rattus norvegicus [9] it was 16.51; in the series on Rattus norvegicus [10], 8.23; in the series on Rattus norvegicus [11], 0.035; with Rattus norvegicus [12], 0.21. The Biodistribution in the series with Rattus norvegicus [13] was 1.59; in the series with Rattus norvegicus [14] it was 20.35; in the series with Rattus norvegicus [15], 0.313; in the series with Rattus norvegicus [16], 0.398 and 0.555; in the series on Rattus norvegicus [17], 0.44; in the series with Rattus norvegicus [18], 0.109. Besides, the results for the Biodistribution in the series with Rattus norvegicus [19], in the series on Rattus norvegicus [20] and with Rattus norvegicus [21] were 0.975, 5.77% and 0.73, respectively.
